For 41 molecules, EC50, CC50 and IC50 results are on record in ChEMBL document CHEMBL1158495, “Quinolone carboxylic acids as a novel monoketo acid class of human immunodeficiency virus type 1 integrase inhibitors” (J Med Chem, 2009).

Bounds are passed on as bounds.

Data set [1] has as its system Human immunodeficiency virus 1. The data set can be described thus: Antiviral activity against HIV1 3B infected in human MT4 cells assessed as inhibition of viral replication after 5 days by MTT assay. The class given is functional, organism-based. Particulars: Human immunodeficiency virus 1, 3B, MT4, 120 h. The gist of the method:
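MT-4 human T lymphoid cells at 1 × 10^5 cells/mL in RPMI 1640 with 10% FBS, penicillin and streptomycin; infected with strain IIIb at multiplicity 0.01, compounds added, 37 °C for 5 days. Viability read by MTT (7.5 mg/mL solution), formazan dissolved in acidic isopropanol with 4% Triton-X, absorbance at 595 nm.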

Data set [2] in a line: Cytotoxicity against human MT4 cells after 5 days by MTT assay. Format: cell-based. The gist of the method:
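Uninfected MT-4 cells at 1 × 10^5 cells/mL in RPMI 1640 with 10% FBS, penicillin and streptomycin, exposed to compounds at 37 °C for 5 days. Viability by MTT (7.5 mg/mL solution); formazan taken up in acidic isopropanol containing 4% Triton-X, read at 595 nm.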
A general note: Formazan colour is commonly taken as a measure of viable cells.

Data set [3] concerns the target Human immunodeficiency virus type 1 integrase (Human immunodeficiency virus 1, UniProt Q7ZJM1). The data set can be described thus: Inhibition of HIV1 integrase strand transfer activity.

Human immunodeficiency virus type 1 integrase, sequence (Q7ZJM1 whole entry): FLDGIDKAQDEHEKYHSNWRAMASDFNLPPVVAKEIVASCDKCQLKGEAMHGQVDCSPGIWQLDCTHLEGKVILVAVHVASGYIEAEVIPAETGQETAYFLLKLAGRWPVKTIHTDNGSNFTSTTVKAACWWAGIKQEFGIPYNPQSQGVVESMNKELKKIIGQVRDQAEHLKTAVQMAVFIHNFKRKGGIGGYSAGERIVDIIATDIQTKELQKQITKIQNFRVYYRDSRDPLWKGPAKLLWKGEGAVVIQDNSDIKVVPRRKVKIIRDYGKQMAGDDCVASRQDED

For orientation: EC50 means the concentration giving half of the maximal effect. Usually CC50 stands for the concentration that lowers cell viability or growth by half. For the molecule `COc1cc2c(cc1Cc1cccc(Cl)c1F)c(=O)c(C(=O)O)cn2CCO`, in data set [1], the concentration for a half-maximal effect (EC50) amounted to 20 nM. In data set [2], this molecule returned a cytotoxic concentration (CC50) at 120 h of 5300 nM.
For `CC(C)[C@@H](CO)n1cc(C(=O)O)c(=O)c2cc(Cc3cccc(Cl)c3F)ccc21`, in that order: 7.5 nM and 14000 nM.
For `O=C(O)/C(O)=C/C(=O)c1cccc(Cc2ccccc2)c1`, in that order: 440 nM and above 30000 nM.
Turning to `O=C(O)c1cn(CCO)c2ccc(Cc3cccc(Cl)c3F)cc2c1=O`, in data set [1], the concentration giving a half-maximal response (EC50) worked out at 80 nM. This molecule had a CC50 at 120 h in data set [2] above 6000 nM.
The term IC50 denotes the concentration needed to halve the response being measured. In the case of `CCOC(=O)c1cnc2ccc(Cc3ccccc3)cc2c1O`, the half-maximal inhibitory concentration (IC50) in data set [3] was above 100000 nM. The 50% effective concentration (EC50) in data set [1] was above 30000 nM. The 50% cytotoxic concentration (CC50) at 120 h in data set [2] is above 30000 nM.
As for `O=C(O)c1cnc2ccc(Cc3ccccc3)cc2c1O`, in data set [1], the EC50 was above 30000 nM. The molecule further showed a 50% cytotoxic concentration (CC50) at 120 h in data set [2] above 30000 nM.
In the case of `COc1cc2c(cc1Cc1cccc(Cl)c1F)c(=O)c(C(=O)O)cn2[C@@H](CO)C(C)C`, the EC50 in data set [1] stood at 109 nM. The same molecule gave a CC50 at 120 h in data set [2] of 4200 nM.
`O=C(O)c1c[nH]c2ccc(Cc3ccc(Cl)cc3)cc2c1=O` came in with an IC50 in data set [3] above 100000 nM. In addition, the EC50 in data set [1] is above 6000 nM. The CC50 at 120 h in data set [2] was above 6000 nM.
Turning to `O=C(O)c1c[nH]c2ccc(Cc3ccccc3C(F)(F)F)cc2c1=O`, in data set [3], the IC50 worked out at 720 nM. Further, the EC50 in data set [1] was above 6000 nM. In data set [2], this molecule returned a cytotoxic concentration (CC50) at 120 h of 14800 nM.
On the same counts, the results for `COc1ccccc1Cc1ccc2[nH]cc(C(=O)O)c(=O)c2c1` are 1170 nM, above 6000 nM and 16600 nM.
For `O=C(O)c1c[nH]c2ccc(Cc3cc(Cl)ccc3Cl)cc2c1=O`, in that order: 250 nM, above 6000 nM and 13200 nM.
For `O=C(O)c1cn(CCO)c2cc(F)c(Cc3cccc(Cl)c3Cl)cc2c1=O`, in that order: 25 nM, 130 nM and 9800 nM.
In data set [3], `COc1cc2c(cc1Cc1cccc(Cl)c1Cl)c(=O)c(C(=O)O)cn2CCO` registered an IC50 of 12 nM. Also, in data set [1], the half-maximal effective concentration (EC50) was found to be 60 nM. The molecule further returned a CC50 at 120 h in data set [2] of 4200 nM.
For `Cc1cc2c(cc1Cc1cccc(Cl)c1Cl)c(=O)c(C(=O)O)cn2CCO`, in that order: 41 nM, 180 nM and above 30000 nM.
For `N#Cc1cc2c(cc1Cc1cccc(Cl)c1Cl)c(=O)c(C(=O)O)cn2CCO`, in that order: 50 nM, 2000 nM and 13900 nM.
On the same counts, the results for `Cn1cc(C(=O)O)c(=O)c2cc(Cc3cccc(Cl)c3Cl)ccc21` are 83 nM, 450 nM and 14400 nM.
The molecule `O=C(O)c1cn(CCO)c2ccc(Cc3cccc(Cl)c3Cl)cc2c1=O` returned an IC50 in data set [3] of 21 nM. In addition, the EC50 in data set [1] stood at 100 nM. The same molecule gave a CC50 at 120 h in data set [2] above 6000 nM.
For `O=C(O)c1cn(CCO)c2ccc(Cc3cccc(F)c3Cl)cc2c1=O`, in that order: 44 nM, 340 nM and above 6000 nM.
For the molecule `NC(=O)CCn1cc(C(=O)O)c(=O)c2cc(Cc3cccc(Cl)c3Cl)ccc21`, in data set [3], the IC50 was 116 nM. Besides, the EC50 in data set [1] amounted to 2040 nM. It took 15100 nM to reach half-maximal cytotoxicity in data set [2] (CC50 at 120 h).
On the same counts, the results for `CCCn1cc(C(=O)O)c(=O)c2cc(Cc3cccc(Cl)c3Cl)ccc21` are 55 nM, 640 nM and 15600 nM.
For `O=C(O)c1cn(CCO)c2cc(C(F)(F)F)c(Cc3cccc(Cl)c3Cl)cc2c1=O`, in that order: 674 nM, above 6000 nM and 10000 nM.
With `Cn1cc(C(=O)O)c(=O)c2cc(Cc3ccccc3)ccc21`, the IC50 in data set [3] is 2300 nM. For the same molecule, the concentration giving a half-maximal response (EC50) in data set [1] is above 30000 nM. Moreover, the half-maximal cytotoxic concentration (CC50) at 120 h in data set [2] is above 30000 nM.
For `O=C(O)c1cn(CCCO)c2ccc(Cc3cccc(Cl)c3Cl)cc2c1=O`, in data set [3], the 50% inhibitory concentration (IC50) was 77 nM. In addition, the EC50 in data set [1] was found to be 470 nM. It took 15100 nM to reach half-maximal cytotoxicity in data set [2] (CC50 at 120 h).
On the same counts, the results for `O=C(O)c1cn(CCO)c2ccc(Cc3cccc(Cl)c3Cl)c(F)c2c1=O` are 84 nM, 1680 nM and 14300 nM.
On the same counts, the results for `O=C(O)Cn1cc(C(=O)O)c(=O)c2cc(Cc3cccc(Cl)c3Cl)ccc21` are 32 nM, 13600 nM and above 30000 nM.
For `O=C(O)c1c[nH]c2ccc(Cc3ccccc3Cl)cc2c1=O`, in that order: 410 nM, above 6000 nM and above 6000 nM.
Take `O=C(O)c1c[nH]c2ccc(Cc3c(Cl)cccc3Cl)cc2c1=O`: the half-maximal inhibitory concentration (IC50) in data set [3] was 370 nM. Also, the EC50 in data set [1] was above 6000 nM. This molecule also had a cytotoxic concentration (CC50) at 120 h in data set [2] of 14900 nM.
On the same counts, the results for `O=C(O)c1cn(CCO)c2cc(Cl)c(Cc3cccc(Cl)c3Cl)cc2c1=O` are 43 nM, 510 nM and above 6000 nM.
On the same counts, the results for `O=C(O)c1c[nH]c2ccc(Cc3cccc(Cl)c3Cl)cc2c1=O` are 70 nM, 3400 nM and 12600 nM.
On the same counts, the results for `Cn1cc(C(=O)C(=O)O)c(=O)c2cc(Cc3ccccc3)ccc21` are above 100000 nM, above 30000 nM and above 30000 nM.
`NC(=O)c1c[nH]c2ccc(Cc3ccccc3)cc2c1=O` registered an IC50 in data set [3] above 100000 nM. Further, the concentration for a half-maximal effect (EC50) in data set [1] was above 30000 nM. In data set [2], this molecule registered a cytotoxic concentration (CC50) at 120 h above 30000 nM.
Turning to `O=C(O)c1cn(CCO)c2c(F)cc(Cc3cccc(Cl)c3Cl)cc2c1=O`, the half-maximal inhibitory concentration (IC50) in data set [3] was 34 nM. Also, in data set [1], the EC50 was determined as 530 nM. For the same molecule, the CC50 at 120 h in data set [2] was above 30000 nM.
For `Cc1ccccc1Cc1ccc2[nH]cc(C(=O)O)c(=O)c2c1`, in data set [3], the IC50 amounted to 1080 nM. Besides, the EC50 in data set [1] was above 6000 nM. For the same molecule, the CC50 at 120 h in data set [2] was determined as 18500 nM.
On the same counts, the results for `O=C(O)c1c[nH]c2ccc(Cc3cccc(Cl)c3)cc2c1=O` are 800 nM, above 6000 nM and above 6000 nM.
As for `CCn1cc(C(=O)O)c(=O)c2cc(Cc3cccc(Cl)c3Cl)ccc21`, inhibition in data set [3] was half-maximal at 31 nM (IC50). In data set [1], the EC50 amounted to 290 nM. Besides, in data set [2], half-maximal cytotoxicity (CC50 at 120 h) was put at 16200 nM.
The molecule `O=C(O)CCn1cc(C(=O)O)c(=O)c2cc(Cc3cccc(Cl)c3Cl)ccc21` returned an IC50 in data set [3] of 38 nM. For the same molecule, the EC50 in data set [1] is above 30000 nM. Besides, in data set [2], the 50% cytotoxic concentration (CC50) at 120 h is above 30000 nM.
Consider `O=C(O)c1c[nH]c2ccc(Cc3ccccc3F)cc2c1=O`, for which the half-maximal inhibitory concentration (IC50) in data set [3] came to 500 nM. Moreover, the EC50 in data set [1] was 15900 nM. Further, in data set [2], the CC50 at 120 h was above 30000 nM.
`NCCn1cc(C(=O)O)c(=O)c2cc(Cc3cccc(Cl)c3Cl)ccc21` displayed an IC50 in data set [3] of 215 nM. The EC50 in data set [1] was determined as 570 nM. For the same molecule, the midpoint of cytotoxicity in data set [2], the CC50 at 120 h, lay at 5300 nM.
On the same counts, the results for `CCCCn1cc(C(=O)O)c(=O)c2cc(Cc3cccc(Cl)c3Cl)ccc21` are 65 nM, 2340 nM and 15000 nM.
For the molecule `CC(C)n1cc(C(=O)O)c(=O)c2cc(Cc3cccc(Cl)c3Cl)ccc21`, the IC50 in data set [3] worked out at 26 nM. For the same molecule, in data set [1], the half-maximal effective concentration (EC50) came to 330 nM. The molecule further yielded a half-maximal cytotoxic concentration (CC50) at 120 h in data set [2] above 6000 nM.
As for `NC(=O)Cn1cc(C(=O)O)c(=O)c2cc(Cc3cccc(Cl)c3Cl)ccc21`, in data set [3], the IC50 stood at 35 nM. In addition, the concentration for a half-maximal effect (EC50) in data set [1] was determined as 540 nM. This molecule also had a 50% cytotoxic concentration (CC50) at 120 h in data set [2] of 22600 nM.
